Screening data (PubChem BioAssay)
NPY Y2 blocker: NPY-Y2 receptor antagonists, primary screen, cell-based. Neuropeptide Y receptor type 2 (Homo sapiens), P49146. NPY-Y2 expressing cells, antagonist mode. inhibition, % at 2.7 µM. 0.99% of 140,000 active; in the data active = inhibition above about 17%
Target sequence (P49146 whole entry, looked up): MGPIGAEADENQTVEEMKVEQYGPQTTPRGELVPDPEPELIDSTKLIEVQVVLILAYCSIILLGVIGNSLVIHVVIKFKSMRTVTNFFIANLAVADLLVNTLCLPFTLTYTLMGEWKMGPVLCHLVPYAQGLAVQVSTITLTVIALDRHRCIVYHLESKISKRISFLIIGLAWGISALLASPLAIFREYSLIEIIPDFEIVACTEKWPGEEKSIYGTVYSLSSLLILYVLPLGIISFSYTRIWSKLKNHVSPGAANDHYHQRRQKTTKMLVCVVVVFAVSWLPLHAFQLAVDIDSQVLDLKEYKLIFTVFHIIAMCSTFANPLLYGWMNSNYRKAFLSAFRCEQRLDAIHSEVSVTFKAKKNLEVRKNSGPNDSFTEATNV
NPY-Y2 PAM-ag: NPY-Y2 potentiators or agonists, primary screen, cell-based; Neuropeptide Y receptor type 2 (Homo sapiens), P49146; cells expressing NPY-Y2, potentiator/agonist read-out; activation, % at 3.6 µM; 0.45% of 220,000 active; in the data active = activation above about 27%;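 note: cells stimulated with NPY near EC25 plus isoproterenol at EC100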
NPY1 pot ag: NPY-Y1 receptor potentiators or agonists, primary screen, cell-based | Neuropeptide Y receptor type 1 (Homo sapiens), P25929 | NPY-Y1 expressing cells, potentiator/agonist activation | activation, % at 3.6 µM | 0.37% of 220,000 active; in the data active = activation above about 33%, passing the limit was not always enough;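 note: cells stimulated with NPY at EC10 then isoproterenol at EC100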
Target sequence (P25929 whole entry, looked up): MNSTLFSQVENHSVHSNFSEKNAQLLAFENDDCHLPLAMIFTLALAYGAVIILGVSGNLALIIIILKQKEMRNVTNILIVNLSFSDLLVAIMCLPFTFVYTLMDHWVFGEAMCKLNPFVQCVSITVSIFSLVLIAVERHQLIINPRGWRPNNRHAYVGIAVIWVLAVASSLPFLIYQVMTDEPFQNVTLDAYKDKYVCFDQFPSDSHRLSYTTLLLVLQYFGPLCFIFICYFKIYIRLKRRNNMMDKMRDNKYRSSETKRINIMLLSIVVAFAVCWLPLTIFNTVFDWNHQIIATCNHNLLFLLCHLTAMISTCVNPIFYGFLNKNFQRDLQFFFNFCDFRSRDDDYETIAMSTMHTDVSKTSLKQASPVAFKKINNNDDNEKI
NPY-Y1 antag: NPY-Y1 receptor antagonists, primary screen, cell-based | HEK293-CNG Y1 cells, membrane potential fluorescence; NPY at EC95, then isoproterenol | inhibition, % at 3.6 µM | 1% of 200,000 active;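 active = inhibition above the campaign mean inhibition of all tested compounds plus 3 SD, cut at about 20% in these data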
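Assay system: HEK293 Y1/CNG channel cell line; Doses: single compound dose of 3.6 µM, 0.4% DMSO; Timing: dye 3 h, compound 60 min room temperature, stimulation 45 min; Technique: Membrane-potential fluorescent dye readout; Measure: % inhibition of NPY effect.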
S1P4 agonist: S1P4 receptor agonists, primary screen, cell-based; S1P4-expressing cell line, agonist reporter assay; activation, % at 4.98 µM; 0.35% of 220,000 active; in the data active = activation above about 11%
S1P4 antag: S1P4 receptor antagonists, primary screen, cell-based; Sphingosine 1-phosphate receptor 4 (Homo sapiens), O95977; S1P4-expressing cells, antagonist mode, reporter read-out; inhibition, % at 4.98 µM; 0.26% of 220,000 active; AID 1510, 2009; in the data active = inhibition above about 29%
NPY-Y2 confirm: NPY-Y2 potentiators or agonists, confirmation, cell-based; shares compounds with NPY-Y2 PAM-ag; cell-based NPY-Y2 potentiator/agonist assay; activation, % at 3.6 µM; 20% of 450 active; AID 1539, 2009; in the data active = activation above about 33%
NPY-Y1 counter: NPY-Y1 potentiators or agonists, counter-screen for NPY-Y2 potentiator project, cell-based, fluorescence | Y1 HEK293-CNG cells, membrane potential fluorescence | activation, % at 3.6 µM | shares compounds with NPY-Y2 PAM-ag | AID 1651, 2009 | 20% of 450 active; in the data active = activation above about 45%;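 note: cells stimulated with submaximal NPY then isoproterenol with phosphodiesterase inhibitor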
NPY-Y1 ag 2: NPY-Y1 direct agonists, selectivity assay for NPY-Y2 potentiator project, cell-based, fluorescence; shares compounds with NPY-Y2 PAM-ag; 37% of 450 active; HEK293 Y1-CNGC, membrane potential fluorescence, agonism; activation, % at 3.6 µM;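 active = activation above the mean of DMSO-only control wells plus 3 SD, cut at about 18% in these data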;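 note: cells stimulated with 1 µM isoproterenol plus the PDE inhibitor Ro 20-1724; Y1 agonists lower the membrane potential dye signal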
CNGC inh: CNGC cAMP sensor activity inhibitors, counter-screen for NPY-Y2 potentiator project, cell-based, HEK293-CNG parental, membrane potential fluorescence. shares compounds with NPY-Y2 PAM-ag. isoproterenol cAMP. inhibition, % at 3.6 µM. 32% of 450 active. AID 1703, 2009;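 active = inhibition above the control-well mean plus 3 SD of those wells, cut at about 22% in these data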
Y2 agonist ctr: NPY-Y2 direct agonists, counter-screen for NPY-Y2 potentiator project, cell-based, fluorescence; shares compounds with NPY-Y2 PAM-ag; HEK293 Y2/CNGC cells, membrane potential fluorescence, agonist mode; activation, % at 3.6 µM; 56% of 450 active;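 active = activation above the mean of solvent-only control wells plus 3 SD, cut at about 10% in these data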;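 note: cells stimulated by isoproterenol with no NPY added so direct agonism is tested; agonism lowers probe fluorescence through less cAMP and CNG channel opening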
Numbers stand for hits. Hits are enriched below; roughly 2.4% of the tested compounds scored in any of these assays.

Results for C=C(C)CN(CC)C(=O)CC1C(=O)NCCN1CC(C)(C)C (configuration not stated) ?
NPY-Y2 PAM-ag: 51; NPY1 pot ag: inactive; S1P4 agonist: inactive; S1P4 antag: inactive; NPY-Y2 confirm: inactive; NPY-Y1 counter: inactive; NPY-Y1 ag 2: inactive; CNGC inh: inactive; Y2 agonist ctr: inactive

What do the screens show for `O=C1CCCC2=C1C(c1cccc(Br)c1)n1nc(-c3ccco3)nc1N2` (configuration not stated)?
NPY Y2 blocker: inactive; NPY-Y2 PAM-ag: inactive; NPY1 pot ag: inactive; NPY-Y1 antag: inactive; S1P4 agonist: inactive; S1P4 antag: inactive

How did COc1ccc(NC(=O)CCCn2c(=O)oc3ccccc32)cc1Cl do in these assays?
NPY Y2 blocker: inactive; NPY-Y2 PAM-ag: inactive; NPY1 pot ag: inactive; NPY-Y1 antag: inactive; S1P4 agonist: inactive; S1P4 antag: inactive

What do the screens show for `Cn1c(=O)c2c(ncn2CC(=O)N2CCCc3ccccc32)n(C)c1=O`?
NPY Y2 blocker: inactive; NPY-Y2 PAM-ag: inactive; NPY1 pot ag: inactive; NPY-Y1 antag: inactive; S1P4 agonist: inactive; S1P4 antag: inactive

Results for CSc1ncccc1C(=O)Nc1ccc2nc(C)sc2c1 ?
NPY-Y2 PAM-ag: 105.1; NPY1 pot ag: inactive; S1P4 agonist: inactive; S1P4 antag: inactive; NPY-Y2 confirm: inactive; NPY-Y1 counter: inactive; NPY-Y1 ag 2: inactive; CNGC inh: inactive; Y2 agonist ctr: inactive

What do the screens show for `CC(=O)OCC1O[C@@H](O[C@@H]2C[C@H]3C(C)(C)[C@H](OC(C)=O)CC[C@]3(C)[C@H]3CC[C@]45C[C@]4(CC[C@H]5[C@@H](C)C[C@@H](O)[C@H](O)C(C)(C)O)[C@@]32C)[C@H](O)[C@@H](O)[C@@H]1O` (some centres not stated)?
NPY Y2 blocker: inactive; NPY-Y2 PAM-ag: 35.3; NPY1 pot ag: inactive; NPY-Y1 antag: inactive; S1P4 agonist: inactive; S1P4 antag: inactive; NPY-Y2 confirm: inactive; NPY-Y1 counter: inactive; NPY-Y1 ag 2: 38.5; CNGC inh: 26.0; Y2 agonist ctr: 34.6

How did CCN(Cc1ccccc1)C(=O)C1CCN(C/C(C)=C/c2ccccc2)CC1 do in these assays?
NPY Y2 blocker: inactive; NPY-Y2 PAM-ag: inactive; NPY1 pot ag: inactive; NPY-Y1 antag: inactive; S1P4 agonist: inactive; S1P4 antag: inactive

What do the screens show for `C=CCn1c(=O)c(C(=O)Nc2ccccc2O)c(O)c2ccccc21`?
NPY Y2 blocker: inactive; NPY-Y2 PAM-ag: 53; NPY1 pot ag: inactive; NPY-Y1 antag: inactive; S1P4 agonist: inactive; S1P4 antag: inactive; NPY-Y2 confirm: inactive; NPY-Y1 counter: inactive; NPY-Y1 ag 2: inactive; CNGC inh: inactive; Y2 agonist ctr: inactive

How did CC(Oc1cc(Cl)ccc1Cl)C(=O)N/N=C\c1ccnn1C (configuration not stated) do in these assays?
NPY Y2 blocker: inactive; NPY-Y2 PAM-ag: 27.4; NPY1 pot ag: inactive; NPY-Y1 antag: inactive; S1P4 agonist: inactive; S1P4 antag: inactive; NPY-Y2 confirm: inactive; NPY-Y1 counter: inactive; NPY-Y1 ag 2: inactive; CNGC inh: inactive; Y2 agonist ctr: inactive

Results for Cc1ccc2[nH]c(=O)c(CNC(C)C)cc2c1 ?
NPY Y2 blocker: inactive; NPY-Y2 PAM-ag: 99.2; NPY1 pot ag: inactive; NPY-Y1 antag: inactive; S1P4 agonist: inactive; S1P4 antag: inactive; NPY-Y2 confirm: inactive; NPY-Y1 counter: inactive; NPY-Y1 ag 2: inactive; CNGC inh: inactive; Y2 agonist ctr: inactive

What do the screens show for `O=C(CS(=O)(=O)c1ccccc1)N1CCc2ccccc21`?
NPY-Y2 PAM-ag: 34; NPY1 pot ag: inactive; NPY-Y1 antag: inactive; S1P4 agonist: inactive; S1P4 antag: inactive; NPY-Y2 confirm: inactive; NPY-Y1 counter: inactive; NPY-Y1 ag 2: inactive; CNGC inh: inactive; Y2 agonist ctr: inactive

How did CCOC(=O)c1c(NC(=O)CSc2nnc(C)c(=O)[nH]2)sc2c1CCCC2 do in these assays?
NPY Y2 blocker: inactive; NPY-Y2 PAM-ag: inactive; NPY1 pot ag: inactive; NPY-Y1 antag: inactive; S1P4 agonist: inactive; S1P4 antag: inactive

How did C=CCOc1c(Br)cc(/C=C2/NC(=S)N(C(C)=O)C2=O)cc1OC do in these assays?
NPY-Y2 PAM-ag: inactive; NPY1 pot ag: inactive; NPY-Y1 antag: inactive; S1P4 agonist: inactive; S1P4 antag: inactive

Results for Cc1[nH]c2ccccc2c1/C=N/NC(=O)c1cccc(S(=O)(=O)Nc2cccc(C(F)(F)F)c2)c1 ?
NPY-Y2 PAM-ag: 42; NPY1 pot ag: inactive; NPY-Y1 antag: inactive; S1P4 agonist: inactive; S1P4 antag: inactive; NPY-Y2 confirm: 41; NPY-Y1 counter: 60; NPY-Y1 ag 2: 46; CNGC inh: 35; Y2 agonist ctr: 40

How did Cc1[nH]c2ccccc2c1C(Nc1nccs1)c1ccncc1 (configuration not stated) do in these assays?
NPY Y2 blocker: inactive; NPY-Y2 PAM-ag: 27; NPY1 pot ag: inactive; NPY-Y1 antag: inactive; S1P4 agonist: inactive; S1P4 antag: inactive; NPY-Y2 confirm: inactive; NPY-Y1 counter: inactive; NPY-Y1 ag 2: inactive; CNGC inh: inactive; Y2 agonist ctr: inactive

Results for COc1ccccc1NS(=O)(=O)c1cccc(-n2c(O)c(C=Nc3ccccc3C(=O)O)c3ccccc3c2=O)c1 ?
NPY-Y2 PAM-ag: 45; NPY1 pot ag: inactive; S1P4 agonist: inactive; S1P4 antag: inactive; NPY-Y2 confirm: inactive; NPY-Y1 counter: inactive; NPY-Y1 ag 2: 34; CNGC inh: inactive; Y2 agonist ctr: 30

How did O=Nc1c(O)n(Cc2c(Cl)cccc2Cl)c2ccccc12 do in these assays?
NPY Y2 blocker: inactive; NPY-Y2 PAM-ag: 34; NPY1 pot ag: inactive; NPY-Y1 antag: inactive; S1P4 agonist: inactive; S1P4 antag: inactive; NPY-Y2 confirm: inactive; NPY-Y1 counter: inactive; NPY-Y1 ag 2: inactive; CNGC inh: inactive; Y2 agonist ctr: inactive

How did COc1ccc(CCNC(=O)CC2SC(=NCc3ccccc3OC)NC2=O)cc1 (configuration not stated) do in these assays?
NPY-Y2 PAM-ag: inactive; NPY1 pot ag: inactive; NPY-Y1 antag: inactive; S1P4 agonist: inactive; S1P4 antag: inactive
